High-throughput results as filed in PubChem BioAssay.
TAAR1 agonist = agonists of human TAAR1; 360,000 compounds, 0.99% hits; CHO RD-HGA16 TAAR1, Fluo-8 calcium fluorescence; vehicle wells 0%, saturating PEA agonist 100%; activation, % at 3 µM; AID 624467;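 active = activation above the mean activation of all test compounds in the run plus 3 SD, cut at about 38% in these data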
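Signal – calcium-sensitive Fluo-8 signal, excitation 470-495, emission 515-575 nm · System – RD-HGA16 (CHO) cells co-expressing Gα16 and hTAAR1 · Incubation – 17-24 h seeding, 75 min 37 °C dye, 30 min RT · Compound dosing – 3 µM single concentration · Repeats – no replicates (n 1)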
CRFBP-R2 agonist = agonists of human CRF-binding protein/CRF-R2 receptor complex; HEK293 CRF-R2/CRF-BP, calcium dye fluorescence (FLIPR); percent of saturating CRF peptide response; activation, % at 13.2 µM; 350,000 compounds, 0.46% hits;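 active = activation of at least 50%, plus an integration ratio under a set limit after plate pattern correction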;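 note: plate controls were neutral control wells without compound for no effect and CRF at EC100 for full effect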
TMEM16A inh = mouse TMEM16A channel inhibition, primary screen; normalized B-score (activity score, 25-100; higher = stronger inhibition) at 10 µM; 310,000 compounds, 1.2% hits; HEK293 TMEM16A/YFP iodide influx fluorescence, ionomycin; Q8BHY3; AID 588511;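 active = ratio plate-corrected score three or more library SD toward inhibition, starting fluorescence score within five deviations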;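 note: score derived from kinetic fluorescence span divided by baseline fluorescence per well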
Target sequence (Q8BHY3 whole entry, looked up): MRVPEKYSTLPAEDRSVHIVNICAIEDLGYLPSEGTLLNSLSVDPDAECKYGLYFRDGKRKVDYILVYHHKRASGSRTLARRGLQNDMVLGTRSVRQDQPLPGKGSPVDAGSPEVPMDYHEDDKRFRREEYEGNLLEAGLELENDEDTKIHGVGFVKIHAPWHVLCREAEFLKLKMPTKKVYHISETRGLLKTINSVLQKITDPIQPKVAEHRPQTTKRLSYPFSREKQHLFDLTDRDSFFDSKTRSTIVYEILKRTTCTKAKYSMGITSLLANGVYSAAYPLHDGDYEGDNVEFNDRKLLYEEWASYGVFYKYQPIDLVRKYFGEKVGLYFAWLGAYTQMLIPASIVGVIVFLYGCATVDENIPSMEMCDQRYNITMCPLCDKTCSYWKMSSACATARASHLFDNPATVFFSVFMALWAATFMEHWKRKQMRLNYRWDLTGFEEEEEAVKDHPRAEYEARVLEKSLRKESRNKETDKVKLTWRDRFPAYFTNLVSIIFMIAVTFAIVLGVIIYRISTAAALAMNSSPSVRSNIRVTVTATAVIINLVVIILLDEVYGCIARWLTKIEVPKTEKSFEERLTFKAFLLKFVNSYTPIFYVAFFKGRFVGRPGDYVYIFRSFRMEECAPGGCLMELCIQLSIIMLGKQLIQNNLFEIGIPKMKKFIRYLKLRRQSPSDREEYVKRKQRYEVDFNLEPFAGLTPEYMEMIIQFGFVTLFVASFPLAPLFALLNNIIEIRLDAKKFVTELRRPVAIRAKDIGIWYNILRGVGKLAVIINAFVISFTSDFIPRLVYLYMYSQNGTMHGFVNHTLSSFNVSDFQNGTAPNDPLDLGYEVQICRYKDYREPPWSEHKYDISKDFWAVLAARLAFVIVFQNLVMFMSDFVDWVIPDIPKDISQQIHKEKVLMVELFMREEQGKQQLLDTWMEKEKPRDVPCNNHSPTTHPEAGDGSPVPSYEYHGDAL
CRFBP-R2 block = antagonists of CRF-binding protein/CRF-R2 receptor complex; AID 588475; 350,000 compounds, 0.59% hits; inhibition, % at 11.8 µM; HEK293 CRF-R2/CRF-BP, CRF-induced calcium fluorescence;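 active = inhibition of the ligand-induced calcium signal above about 50% at the single tested concentration, limit read from the data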
TMEM16A act = activates or potentiates the mouse TMEM16A chloride channel | Q8BHY3 | HEK293 TMEM16A/YFP-H148Q/I152L, iodide quench fluorescence; active compounds read low | B-score at 10 µM | 340,000 compounds, 0.3% hits | AID 623877;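 active = fluorescence-ratio B-score plate-corrected deviation score at least 3 library SD below zero, with starting fluorescence score within 5 deviations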;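 note: channel opened by trigger with iodide after compound preincubation; score built on the fluorescence ratio of max minus min over baseline; more negative score means more quench and so TMEM16A activation or potentiation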
TAAR1 antagonist = antagonists of human TAAR1; CHO RD-HGA16 TAAR1, Fluo-8 calcium fluorescence, antagonist; inhibition, % at 3 µM; 360,000 compounds, 1.5% hits;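 active = inhibition above a per-plate cutoff, the mean inhibition of test compounds on that plate plus 3 SD, cut at about 49% in these data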;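 note: 0% = DMSO plus EC80 beta-PEA response and 100% = DMSO alone without agonist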
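Test system: RD-HGA16 CHO cells with stable hTAAR1 and Gα16 / Probe or stimulus: EC80 β-phenethylamine stimulus / Times: seeding 17-24 h prior, 75-min 37 °C, 30-min RT dye loading / Detection: Fluo-8 calcium-sensitive fluorescence / Read-out basis: % inhibition scaled between DMSO and EC80 PEA controls / Repeats: singlicate, one well per test compound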
nonsel antag count = nonselective antagonist in TAAR1 antagonist counter-screen; shares compounds with TAAR1 antagonist; counterscreen cell line, calcium fluorescence, antagonist mode; inhibition, % at 3 µM; 2,400 compounds, 77% hits; in the data active = inhibition above about 22%;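 note: CHO-Ga16 host cells stimulated with ATP at an EC80 level; 0% = agonist EC80 plus vehicle and 100% = vehicle without agonist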
TAAR1 antag conf = confirmation of human TAAR1 antagonists; shares compounds with TAAR1 antagonist; inhibition, % at 3 µM; 2,400 compounds, 40% hits; TAAR1-expressing cells, fluorescence antagonist read-out; in the data active = inhibition above about 49%;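 note: CHO-Ga16 host cells challenged with agonist PEA near its EC80; 0% = agonist at EC80 plus vehicle and 100% = vehicle with no agonist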
Ga16 ag counter = counter-screen for TAAR1 antagonists: nonselective Ga16 agonists; shares compounds with TAAR1 antagonist; Ga16-expressing cells, calcium fluorescence, agonist counterscreen; activation, % at 3 µM; 2,400 compounds, 18% hits; AID 651953; in the data active = activation above about 12%;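 note: 0% = vehicle wells and 100% = saturating stimulus response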
TAAR1 ag count = activates human TAAR1 in antagonist counter-screen | shares compounds with TAAR1 antagonist | 2,400 compounds, 2% hits | activation, % at 3 µM | hTAAR1 cell line, fluorescence activation, agonist mode; in the data active = activation above about 37%;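 note: CHO cells stably expressing TAAR1 with calcium dye readout; 0% = DMSO vehicle and 100% = full agonist response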
* = called active by the depositor. The list is not random: actives were taken first. Their share in the collection is about 3.9%.

What do the screens show for `COc1ccnc(Oc2ccc(F)cc2)c1C(=O)N/C=N/OCc1ccc(Cl)cc1Cl`?
TAAR1 agonist: 35; CRFBP-R2 agonist: 6; TMEM16A inh: inactive; CRFBP-R2 block: -26; TMEM16A act: inactive; TAAR1 antagonist: 63*; nonsel antag count: 29*; TAAR1 antag conf: 57*; Ga16 ag counter: 13*; TAAR1 ag count: 22

What do the screens show for `Cc1ccc(/C=N/NC(=O)Cn2cnc3ccccc32)cc1`?
TAAR1 agonist: 3; CRFBP-R2 agonist: -1; TMEM16A inh: inactive; CRFBP-R2 block: -3; TMEM16A act: inactive; TAAR1 antagonist: 10

Results for Cc1nc(N2CCN(c3ccccn3)CC2)c2c(C)c(C(=O)Nc3c(C)cc(Br)cc3C)sc2n1 ?
TAAR1 agonist: 1; CRFBP-R2 agonist: 7; TMEM16A inh: inactive; CRFBP-R2 block: -23; TMEM16A act: inactive; TAAR1 antagonist: -10

What do the screens show for `O=C(Nc1ccc(Cl)c(C(F)(F)F)c1)c1ccncc1`?
TAAR1 agonist: 21; CRFBP-R2 agonist: -1; TMEM16A inh: inactive; CRFBP-R2 block: -17; TMEM16A act: inactive; TAAR1 antagonist: -25

Results for CCN=C1SC(CC(=O)Nc2ccc(C(F)(F)F)cc2)C(=O)N1CC (stereo unspecified) ?
TAAR1 agonist: 24; CRFBP-R2 agonist: -1; TMEM16A inh: inactive; CRFBP-R2 block: -27; TMEM16A act: inactive; TAAR1 antagonist: 77*; nonsel antag count: 38*; TAAR1 antag conf: 65*; Ga16 ag counter: 13*; TAAR1 ag count: 14

What do the screens show for `COc1ccc(CC(=O)Nc2cccc(-c3nnc(-c4ccc(C)cc4)o3)c2)cc1OC`?
TAAR1 agonist: 24; CRFBP-R2 agonist: 0; TMEM16A inh: 25*; CRFBP-R2 block: -16; TMEM16A act: inactive; TAAR1 antagonist: 82*; nonsel antag count: 53*; TAAR1 antag conf: 69*; Ga16 ag counter: 17*; TAAR1 ag count: 15

What do the screens show for `COc1cccc(NC(=O)CN2C(=O)NC(CCc3ccccc3)C2=O)c1` (stereo unspecified)?
TAAR1 agonist: 27; CRFBP-R2 agonist: -2; CRFBP-R2 block: -2; TMEM16A act: inactive; TAAR1 antagonist: -9

Results for O=C1NC[C@@H](c2ccccc2)OC(=O)[C@H](Cc2ccc(F)cc2)C/C=C\C[C@@H]1CC(=O)N(CCO)Cc1ccccc1 ?
TAAR1 agonist: 27; CRFBP-R2 agonist: -1; CRFBP-R2 block: 4; TMEM16A act: inactive; TAAR1 antagonist: 67*; nonsel antag count: 20; TAAR1 antag conf: 44; Ga16 ag counter: 9; TAAR1 ag count: 7

How did COC1=CC(=O)OC(c2ccco2)C1 (stereo unspecified) do in these assays?
TAAR1 agonist: 3; CRFBP-R2 agonist: 1; CRFBP-R2 block: -3; TMEM16A act: inactive; TAAR1 antagonist: -8

How did COC(=O)c1ccc(S(=O)(=O)N(Cc2ccccc2)Cc2ccccc2)n1C do in these assays?
TAAR1 agonist: 0; CRFBP-R2 agonist: 3; TMEM16A inh: inactive; CRFBP-R2 block: 3; TMEM16A act: inactive; TAAR1 antagonist: 102*; nonsel antag count: 12; TAAR1 antag conf: 10; Ga16 ag counter: 0; TAAR1 ag count: -2

How did CC(=O)C1=CCC(c2ccc(Cl)c(Cl)c2)N(S(=O)(=O)c2ccc(C)cc2)C1 (stereo unspecified) do in these assays?
TAAR1 agonist: 0; TAAR1 antagonist: 22

What do the screens show for `COc1ccc(-c2nc(C(=O)NCC3CCCO3)cc3c2[nH]c2ccccc23)cc1` (stereo unspecified)?
TAAR1 agonist: 3; CRFBP-R2 agonist: -3; TMEM16A inh: inactive; CRFBP-R2 block: -3; TMEM16A act: inactive; TAAR1 antagonist: 67*; nonsel antag count: 25*; TAAR1 antag conf: 43; Ga16 ag counter: 4; TAAR1 ag count: 0

What do the screens show for `COc1ccc(CCNC(=O)C(=O)NCC2CCCN2S(=O)(=O)c2ccccc2)cc1` (stereo unspecified)?
TAAR1 agonist: 14; CRFBP-R2 agonist: -1; TMEM16A inh: inactive; CRFBP-R2 block: -8; TMEM16A act: inactive; TAAR1 antagonist: 65*; nonsel antag count: 27*; TAAR1 antag conf: 50*; Ga16 ag counter: 11; TAAR1 ag count: 18

What do the screens show for `Cn1nc(C(=O)Nc2ccc(-n3cnnn3)cc2)c2ccccc2c1=O`?
TAAR1 agonist: 6; CRFBP-R2 agonist: 4; CRFBP-R2 block: -15; TMEM16A act: inactive; TAAR1 antagonist: 18

Results for CC(NS(=O)(=O)c1cccc(Cl)c1)C(=O)Nc1ccc(-c2nc3ccccc3s2)cc1 (stereo unspecified) ?
TAAR1 agonist: 25; CRFBP-R2 agonist: 5; TMEM16A inh: inactive; CRFBP-R2 block: -9; TMEM16A act: inactive; TAAR1 antagonist: 64*; nonsel antag count: 37*; TAAR1 antag conf: 45; Ga16 ag counter: 12*; TAAR1 ag count: 24

What do the screens show for `CN(Cc1ccccc1)C(=O)c1ncn(Cc2ccccc2)c1C(=O)N(C)Cc1ccccc1`?
TAAR1 agonist: 29; CRFBP-R2 agonist: 2; CRFBP-R2 block: -5; TMEM16A act: inactive; TAAR1 antagonist: 64*; nonsel antag count: 29*; TAAR1 antag conf: 56*; Ga16 ag counter: 12*; TAAR1 ag count: 9

Results for CC1(C)CC(C(CCN(Cc2ccccc2)C(=O)c2ccco2)c2ccc(F)cc2)CCO1 (stereo unspecified) ?
TAAR1 agonist: 5; CRFBP-R2 agonist: 2; TMEM16A inh: inactive; CRFBP-R2 block: 28; TMEM16A act: inactive; TAAR1 antagonist: 73*; nonsel antag count: 41*; TAAR1 antag conf: 54*; Ga16 ag counter: 6; TAAR1 ag count: 0

Results for N#Cc1cccc(S(=O)(=O)NCc2nnc3ccccn23)c1 ?
TAAR1 agonist: 18; CRFBP-R2 agonist: -1; CRFBP-R2 block: 5; TMEM16A act: inactive; TAAR1 antagonist: 1

Results for CCCc1c(C(=O)N/N=C/c2c[nH]c3ccccc23)nnn1-c1nonc1N ?
TAAR1 agonist: 29; CRFBP-R2 agonist: 0; CRFBP-R2 block: -15; TAAR1 antagonist: 63*; nonsel antag count: 32*; TAAR1 antag conf: 47; Ga16 ag counter: 12*; TAAR1 ag count: 12

What do the screens show for `O=C(Nc1ccccc1F)C1CCN(S(=O)(=O)c2cccnc2)CC1`?
TAAR1 agonist: 5; CRFBP-R2 agonist: -1; TMEM16A inh: inactive; CRFBP-R2 block: 18; TMEM16A act: inactive; TAAR1 antagonist: -47
